Source: ChEMBL document CHEMBL4689842, “EUbOPEN Chemogenomics Library wave 1” (2021)

System: Fibroblast
Assay: Multiplex assay against human fibroblast
Format: toxicity, cell-based
Outline: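 At seeding, live cells were stained with Hoechst33342, BioTracker Green Microtubule Cytoskeleton Dye, MitoTracker Red and Annexin V Alexa Fluor 680. After compound addition they were imaged on a CQ1 microscope at 37°C and 5% CO2, and CellPathfinder machine-learning gating sorted them into Hoechst high-intensity objects or normal cells, with normal cells further split into healthy, pyknosed or fragmented nuclei and pyknosed cells into mitotic or apoptotic. Tubulin, mitochondrial-mass and membrane-permeability phenotypes are given as per cents of cells with healthy nuclei.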

[1] = 12 h, 1 µM, compound concentration 1 uM, replicate 1
[2] = 12 h, 1 µM, compound concentration 1 uM, replicate 2
[3] = 12 h, 10 µM, compound concentration 10 uM, replicate 1
[4] = 12 h, 10 µM, compound concentration 10 uM, replicate 2
[5] = 24 h, 1 µM, compound concentration 1 uM, replicate 1
[6] = 24 h, 1 µM, compound concentration 1 uM, replicate 2
[7] = 24 h, 10 µM, compound concentration 10 uM, replicate 1
[8] = 24 h, 10 µM, compound concentration 10 uM, replicate 2
[9] = 48 h, 1 µM, compound concentration 1 uM, replicate 1
[10] = 48 h, 1 µM, compound concentration 1 uM, replicate 2
[11] = 48 h, 10 µM, compound concentration 10 uM, replicate 1
[12] = 48 h, 10 µM, compound concentration 10 uM, replicate 2

## COc1ccc(NS(=O)(=O)c2sc3ccc(Cl)cc3c2C)cc1N1CCNCC1.Cl
[1]
  Population Apoptotic (%): 50%
  Population Fragmented Nuclei (%): 25%
  Population Healthy Nuclei (%): 38%
  Population Hoechst High Intensity Objects (%): 10%
  Population Membrane Permeable-Phenotype (%): 30%
  Population Mitochondria Different-Phenotype (%): 4%
  Population Mitotic Cells (%): 50%
  Population Normal (%): 89%
  Population Pyknosed Nuclei (%): 35%
  Population Tubulin-Different-Phenotype (%): 30%
  Total Cell Count: 125
[2]
  Population Apoptotic (%): 28%
  Population Fragmented Nuclei (%): 13%
  Population Healthy Nuclei (%): 69%
  Population Hoechst High Intensity Objects (%): 12%
  Population Membrane Permeable-Phenotype (%): 0%
  Population Mitochondria Different-Phenotype (%): 26%
  Population Mitotic Cells (%): 71%
  Population Normal (%): 87%
  Population Pyknosed Nuclei (%): 16%
  Population Tubulin-Different-Phenotype (%): 10%
  Total Cell Count: 69
[3]
  Population Apoptotic (%): 75%
  Population Fragmented Nuclei (%): 33%
  Population Healthy Nuclei (%): 47%
  Population Hoechst High Intensity Objects (%): 22%
  Population Membrane Permeable-Phenotype (%): 1%
  Population Mitochondria Different-Phenotype (%): 40%
  Population Mitotic Cells (%): 24%
  Population Normal (%): 77%
  Population Pyknosed Nuclei (%): 19%
  Population Tubulin-Different-Phenotype (%): 88%
  Total Cell Count: 217
[4]
  Population Apoptotic (%): 61%
  Population Fragmented Nuclei (%): 14%
  Population Healthy Nuclei (%): 56%
  Population Hoechst High Intensity Objects (%): 4%
  Population Membrane Permeable-Phenotype (%): 25%
  Population Mitochondria Different-Phenotype (%): 100%
  Population Mitotic Cells (%): 38%
  Population Normal (%): 95%
  Population Pyknosed Nuclei (%): 29%
  Population Tubulin-Different-Phenotype (%): 94%
  Total Cell Count: 49
[5]
  Population Apoptotic (%): 40%
  Population Fragmented Nuclei (%): 26%
  Population Healthy Nuclei (%): 52%
  Population Hoechst High Intensity Objects (%): 11%
  Population Membrane Permeable-Phenotype (%): 25%
  Population Mitochondria Different-Phenotype (%): 3%
  Population Mitotic Cells (%): 60%
  Population Normal (%): 88%
  Population Pyknosed Nuclei (%): 20%
  Population Tubulin-Different-Phenotype (%): 42%
  Total Cell Count: 136
[6]
  Population Apoptotic (%): 33%
  Population Fragmented Nuclei (%): 10%
  Population Healthy Nuclei (%): 77%
  Population Hoechst High Intensity Objects (%): 3%
  Population Membrane Permeable-Phenotype (%): 5%
  Population Mitochondria Different-Phenotype (%): 13%
  Population Mitotic Cells (%): 66%
  Population Normal (%): 96%
  Population Pyknosed Nuclei (%): 12%
  Population Tubulin-Different-Phenotype (%): 5%
  Total Cell Count: 67
[7]
  Population Apoptotic (%): 72%
  Population Fragmented Nuclei (%): 23%
  Population Healthy Nuclei (%): 51%
  Population Hoechst High Intensity Objects (%): 25%
  Population Membrane Permeable-Phenotype (%): 9%
  Population Mitochondria Different-Phenotype (%): 50%
  Population Mitotic Cells (%): 27%
  Population Normal (%): 74%
  Population Pyknosed Nuclei (%): 25%
  Population Tubulin-Different-Phenotype (%): 80%
  Total Cell Count: 226
[8]
  Population Apoptotic (%): 68%
  Population Fragmented Nuclei (%): 16%
  Population Healthy Nuclei (%): 47%
  Population Hoechst High Intensity Objects (%): 2%
  Population Membrane Permeable-Phenotype (%): 55%
  Population Mitochondria Different-Phenotype (%): 97%
  Population Mitotic Cells (%): 32%
  Population Normal (%): 97%
  Population Pyknosed Nuclei (%): 35%
  Population Tubulin-Different-Phenotype (%): 91%
  Total Cell Count: 51
[9]
  Population Apoptotic (%): 66%
  Population Fragmented Nuclei (%): 38%
  Population Healthy Nuclei (%): 47%
  Population Hoechst High Intensity Objects (%): 20%
  Population Membrane Permeable-Phenotype (%): 17%
  Population Mitochondria Different-Phenotype (%): 0%
  Population Mitotic Cells (%): 33%
  Population Normal (%): 79%
  Population Pyknosed Nuclei (%): 14%
  Population Tubulin-Different-Phenotype (%): 21%
  Total Cell Count: 134
[10]
  Population Apoptotic (%): 100%
  Population Fragmented Nuclei (%): 53%
  Population Healthy Nuclei (%): 45%
  Population Hoechst High Intensity Objects (%): 25%
  Population Membrane Permeable-Phenotype (%): 9%
  Population Mitochondria Different-Phenotype (%): 1%
  Population Mitotic Cells (%): 0%
  Population Normal (%): 74%
  Population Pyknosed Nuclei (%): 1%
  Population Tubulin-Different-Phenotype (%): 49%
  Total Cell Count: 219
[11]
  Population Apoptotic (%): 86%
  Population Fragmented Nuclei (%): 33%
  Population Healthy Nuclei (%): 44%
  Population Hoechst High Intensity Objects (%): 42%
  Population Membrane Permeable-Phenotype (%): 10%
  Population Mitochondria Different-Phenotype (%): 46%
  Population Mitotic Cells (%): 13%
  Population Normal (%): 57%
  Population Pyknosed Nuclei (%): 21%
  Population Tubulin-Different-Phenotype (%): 73%
  Total Cell Count: 191
[12]
  Population Apoptotic (%): 93%
  Population Fragmented Nuclei (%): 34%
  Population Healthy Nuclei (%): 26%
  Population Hoechst High Intensity Objects (%): 24%
  Population Membrane Permeable-Phenotype (%): 22%
  Population Mitochondria Different-Phenotype (%): 54%
  Population Mitotic Cells (%): 6%
  Population Normal (%): 75%
  Population Pyknosed Nuclei (%): 39%
  Population Tubulin-Different-Phenotype (%): 72%
  Total Cell Count: 111
